pIC50: −log10 of the molar value. ≈ marks a conversion by molar mass, not a printed value. Calls of active or inactive are those of the source. The rule behind the calls is not given here.
Columns and labels:
[1] = biological target: T1, Hyaluronidase (Bos taurus) (UniProt Q8SQG8+Q5E985); assay: Inhibition of bovine testes hyaluronidase at 150 uM after 30 mins at pH 5 by turbidimetric analysis; type: protein assay
Streptococcus agalactiae [2] = assay: Inhibition of Streptococcus agalactiae 4755 hyaluronidase at 49 uM after 30 mins at pH 5.0 by turbidimetric analysis
How it was run: (§1)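 SagHyal4755 (2.9 ng) with BSA and hyaluronan (2 mg/ml stock) in citrate–phosphate/NaCl buffer pH 5.0, 3.8% DMSO final, 30 min at 37 °C. Stopped by alkaline 2.5% CTAB, then 20 min at 25 °C. Residual-substrate turbidity read at 600 nm; no-inhibitor sample = 100%, no-enzyme sample = 0% activity. Enzyme-free compound controls were run.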

[3] = biological target: T1, Hyaluronidase (Bos taurus); assay: Inhibition of bovine testes hyaluronidase at 400 uM after 30 mins at pH 5 by turbidimetric analysis; type: protein assay
[4] = biological target: T1, Hyaluronidase (Bos taurus); assay: Inhibition of bovine testes hyaluronidase at 49 uM after 30 mins at pH 5 by turbidimetric analysis; type: protein assay
[5] = Inhibition of Streptococcus agalactiae 4755 hyaluronidase at pH 7.4 after 3 hrs by turbidimetric analysis
How it was run: (§2)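 Same turbidimetric hyaluronan-lyase assay at pH 7.4 (citrate–phosphate/NaCl): SagHyal4755 2.9 ng, hyaluronan (2 mg/ml stock), BSA, 3.8% DMSO final, 3 h at 37 °C. CTAB (2.5%, in 0.5 M NaOH) precipitation, 20 min at 25 °C, A600. Activity scaled between no-inhibitor and no-enzyme samples.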

[6] = biological target: T1, Hyaluronidase (Bos taurus); assay: Inhibition of bovine testes hyaluronidase at 63 uM after 30 mins at pH 5 by turbidimetric analysis; type: protein assay
[7] = biological target: T1, Hyaluronidase (Bos taurus); assay: Inhibition of bovine testes hyaluronidase at 460 uM after 30 mins at pH 5 by turbidimetric analysis; type: protein assay
[8] = biological target: T1, Hyaluronidase (Bos taurus); assay: Inhibition of bovine testes hyaluronidase at 200 uM after 30 mins at pH 5 by turbidimetric analysis; type: protein assay
[9] = biological target: T1, Hyaluronidase (Bos taurus); assay: Inhibition of bovine testes hyaluronidase at 130 uM after 30 mins at pH 5 by turbidimetric analysis; type: protein assay
[10] = biological target: T1, Hyaluronidase (Bos taurus); assay: Inhibition of bovine testes hyaluronidase at 3800 uM after 30 mins at pH 5 by turbidimetric analysis; type: protein assay
[11] = biological target: T1, Hyaluronidase (Bos taurus); assay: Inhibition of bovine testes hyaluronidase at 180 uM after 30 mins at pH 5 by turbidimetric analysis; type: protein assay
[12] = biological target: T1, Hyaluronidase (Bos taurus); assay: Inhibition of bovine testes hyaluronidase at 170 uM after 30 mins at pH 5 by turbidimetric analysis; type: protein assay
[13] = biological target: T1, Hyaluronidase (Bos taurus); assay: Inhibition of bovine testes hyaluronidase at 380 uM after 30 mins at pH 5 by turbidimetric analysis; type: protein assay
[14] = biological target: T1, Hyaluronidase (Bos taurus); assay: Inhibition of bovine testes hyaluronidase at 190 uM after 30 mins at pH 5 by turbidimetric analysis; type: protein assay
[15] = biological target: T1, Hyaluronidase (Bos taurus); assay: Inhibition of bovine testes hyaluronidase at 2000 uM after 30 mins at pH 5 by turbidimetric analysis; type: protein assay
[16] = biological target: T1, Hyaluronidase (Bos taurus); assay: Inhibition of bovine testes hyaluronidase at 100 uM after 30 mins at pH 5 by turbidimetric analysis; type: protein assay
[17] = Aqueous solubility of the compound in water; type: physicochemical
How it was run: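 Turbidity at 600 nm of test compound in DMSO added to citrate–phosphate buffer (pH 5 and pH 7.4), water and BSA (0.2 mg/ml stock), at various concentrations, read against a water reference. Enzyme testing used only concentrations showing no turbidity.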

[18] = biological target: T1, Hyaluronidase (Bos taurus); assay: Inhibition of bovine testes hyaluronidase at 80 uM after 30 mins at pH 5 by turbidimetric analysis; type: protein assay
[19] = biological target: T1, Hyaluronidase (Bos taurus); assay: Inhibition of bovine testes hyaluronidase at 4200 uM after 30 mins at pH 5 by turbidimetric analysis; type: protein assay
Streptococcus agalactiae [20] = assay: Inhibition of Streptococcus agalactiae 4755 hyaluronidase at 3800 uM after 30 mins at pH 5.0 by turbidimetric analysis; how it was run: as §1
Streptococcus agalactiae [21] = assay: Inhibition of Streptococcus agalactiae 4755 hyaluronidase at 400 uM after 30 mins at pH 5.0 by turbidimetric analysis; how it was run: as §1
Streptococcus agalactiae [22] = assay: Inhibition of Streptococcus agalactiae 4755 hyaluronidase at 200 uM after 30 mins at pH 5.0 by turbidimetric analysis; how it was run: as §1
Streptococcus agalactiae [23] = assay: Inhibition of Streptococcus agalactiae 4755 hyaluronidase at 380 uM after 30 mins at pH 5.0 by turbidimetric analysis; how it was run: as §1
Streptococcus agalactiae [24] = assay: Inhibition of Streptococcus agalactiae 4755 hyaluronidase at 460 uM after 30 mins at pH 5.0 by turbidimetric analysis; how it was run: as §1
Streptococcus agalactiae [25] = assay: Inhibition of Streptococcus agalactiae 4755 hyaluronidase at 200 uM after 3 hrs at pH 7.4 by turbidimetric analysis; how it was run: as §2
Streptococcus agalactiae [26] = assay: Inhibition of Streptococcus agalactiae 4755 hyaluronidase at 180 uM after 30 mins at pH 5.0 by turbidimetric analysis; how it was run: as §1
Streptococcus agalactiae [27] = assay: Inhibition of Streptococcus agalactiae 4755 hyaluronidase at 170 uM after 30 mins at pH 5.0 by turbidimetric analysis; how it was run: as §1
Streptococcus agalactiae [28] = assay: Inhibition of Streptococcus agalactiae 4755 hyaluronidase at 190 uM after 30 mins at pH 5.0 by turbidimetric analysis; how it was run: as §1
Streptococcus agalactiae [29] = assay: Inhibition of Streptococcus agalactiae 4755 hyaluronidase at 100 uM after 30 mins at pH 5.0 by turbidimetric analysis; how it was run: as §1

Row | SMILES | inhibition [1] | inhibition [3] | inhibition [4] | pIC50 [5] | inhibition [6] | inhibition [7] | inhibition [8] | inhibition [9] | inhibition [10] | inhibition [11] | inhibition [12] | inhibition [13] | inhibition [14] | inhibition [15] | inhibition [16] | solubility [17] [µM] | inhibition [18] | inhibition [19] | further results
1 | CCCCCC(=O)n1c(=S)n(C(C)=O)c2ccccc21 | inactive | inactive | inactive | 4.92 | inactive | inactive | inactive | inactive | inactive | inactive | inactive | inactive | inactive | inactive | inactive | 49 (≈ 14.2 µg/mL) | inactive | inactive | inhibition (Streptococcus agalactiae [2]): 50%
2 | Sc1nc2ccccc2o1 | inactive | inactive | inactive | 2.59 | inactive | inactive | inactive | inactive | inactive | inactive | inactive | inactive | inactive | inactive | inactive | 3800 (≈ 575 µg/mL) | inactive | inactive | inhibition (Streptococcus agalactiae [20]): 42%
3 | O=C(c1cccc(Cl)c1)n1c(=S)[nH]c2ccccc21 | inactive | inactive | inactive | 4.15 | inactive | inactive | inactive | inactive | inactive | inactive | inactive | inactive | inactive | inactive | inactive | 400 (≈ 116 µg/mL) | inactive | inactive | inhibition (Streptococcus agalactiae [21]): 16%
4 | COC(=O)c1ccc2oc(=S)n(C(=O)CCc3ccccc3)c2c1 | inactive | inactive | inactive | 4.68 | inactive | inactive | inactive | inactive | inactive | inactive | inactive | inactive | inactive | inactive | inactive | 200 (≈ 68.3 µg/mL) | inactive | inactive | inhibition (Streptococcus agalactiae [22]): 56%
5 | CCn1c(=S)n(C(C)=O)c2ccccc21 | inactive | inactive | inactive | 4.72 | inactive | inactive | inactive | inactive | inactive | inactive | inactive | inactive | inactive | inactive | inactive | 380 (≈ 83.7 µg/mL) | inactive | inactive | inhibition (Streptococcus agalactiae [23]): 10%
6 | CC(=O)n1c(=S)[nH]c2ccccc21 | inactive | inactive | inactive | 4.77 | inactive | inactive | inactive | inactive | inactive | inactive | inactive | inactive | inactive | inactive | inactive | 460 (≈ 88.4 µg/mL) | inactive | inactive | inhibition (Streptococcus agalactiae [24]): 20%
7 | CC(=O)n1c(=O)n(C(C)=O)c2ccccc21 | inactive | inactive | inactive |  | inactive | inactive | inactive | inactive | inactive | inactive | inactive | inactive | inactive | inactive | inactive | 200 (≈ 43.6 µg/mL) | inactive | inactive | inhibition (Streptococcus agalactiae [22]): inactive; inhibition (Streptococcus agalactiae [25]): 10%
8 | CCC(=O)n1c(=S)[nH]c2ccccc21 | inactive | inactive | inactive | 4.59 | inactive | inactive | inactive | inactive | inactive | inactive | inactive | inactive | inactive | inactive | inactive | 180 (≈ 37.1 µg/mL) | inactive | inactive | inhibition (Streptococcus agalactiae [26]): 4%
9 | CCCCCC(=O)n1c(=S)[nH]c2ccccc21 | inactive | inactive | inactive | 4.80 | inactive | inactive | inactive | inactive | inactive | inactive | inactive | inactive | inactive | inactive | inactive | 170 (≈ 42.2 µg/mL) | inactive | inactive | inhibition (Streptococcus agalactiae [27]): 14%
10 | CCCC(=O)n1c(=S)[nH]c2ccccc21 | inactive | inactive | inactive | 4.70 | inactive | inactive | inactive | inactive | inactive | inactive | inactive | inactive | inactive | inactive | inactive | 190 (≈ 41.9 µg/mL) | inactive | inactive | inhibition (Streptococcus agalactiae [28]): 7%
11 | O=C(OCc1ccccc1)n1c(=S)oc2ccccc21 | inactive | inactive | inactive | 3.25 | inactive | inactive | inactive | inactive | inactive | inactive | inactive | inactive | inactive | inactive | inactive | 100 (≈ 28.5 µg/mL) | inactive | inactive | inhibition (Streptococcus agalactiae [29]): inactive

Source: ChEMBL document CHEMBL1817567, “Design of benzimidazole- and benzoxazole-2-thione derivatives as inhibitors of bacterial hyaluronan lyase” (Eur J Med Chem, 2011)
